Assay outcomes deposited in PubChem by SRMLSC.
Most compounds without a hit are left out; they make up all but 2.6% or so of the library.
Yeast lifespan up: compounds extending yeast replicative lifespan, primary screen, S. cerevisiae, OD615; AID 775, 2007; hit rate 0.68% among 130,000; S. cerevisiae growth with nicotinamide; deaD strain in restrictive glucose medium; inhibition of the nicotinamide effect, % at 10 µM;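 active = inhibition above a set limit, placed 3 SD over the median of all compounds, cut at about 26% in these data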;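 note: 0% = nicotinamide-treated wells and 100% = cells grown without nicotinamide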
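Test system – modified budding yeast, DeaD strain · Compound – single dose 10 µM compound, 0.25% DMSO · Times – culture preincubation 4 h, compound exposure 48 h, both 30 °C · Detection – optical density (absorbance) at 615 nm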
RAM inhibit: inhibitors of the yeast RAM network, primary screen, dse1pr::URA3 reporter, 5-FOA selection; AID 868, 2007; hit rate 1.8% among 190,000; S. cerevisiae dse1pr::URA3 reporter, 5-FOA growth OD615, 2 d; analog-sensitive cbk1-as2 kinase mutant strain; inhibition, % at 50 µM;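 active = inhibition above a set limit, 3 SD over mean compound inhibition, cut at about 8.4% in these data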;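 note: 0% = DMSO-only wells with no growth and 100% = 10 µM 1-NA-PP1 full growth; inhibition rescues growth on 5-FOA so higher OD means more RAM inhibition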
Yeast growth inh: growth inhibitors of yeast BB579 in restrictive medium, primary screen, yeast lifespan-shortening project, S. cerevisiae; OD615, 48 h; inhibition, % at 10 µM; hit rate 0.51% among 140,000;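 active = inhibition above a set limit, 3 SD over the mean compound inhibition, cut at about 44% in these data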
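Test system: S. cerevisiae DeaD strain BB579 yeast; Medium: restrictive CSMM-D medium; Compound: one dose, 10 µM compound with 0.25% DMSO; Incubation: 4 h cell preincubation, 48 h compound exposure, 30 °C humidified; Signal: OD at 615 nm; Benchmarks: amphotericin B at 10 µg/mL as positive control.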
RAM efflux-def: 5-FOA growth of efflux-deficient control yeast, dose response, counter-screen for RAM network inhibitor project, S. cerevisiae, OD615; 1,200 tested, under 10 active; S. cerevisiae efflux-deficient reporter strain, 5-FOA growth OD615, 2 days; max inhibition, %; shares compounds with RAM inhibit; AID 1305, 2008; call rule not given here;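 note: plate controls were vehicle for no effect and reference inhibitor for full effect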
The depositor's hits bear a star; · = no result shown.

SMILES	Yeast lifespan up	RAM inhibit	Yeast growth inh	RAM efflux-def
CCN(CC)CCN(C(=O)c1ccc(CN2CCCCC2)o1)C(C(=O)NC1CCCCC1)c1ccc(F)cc1 (stereo not drawn)	·	0	·	·
Nc1nc(-c2ccc3c(c2)CCO3)cs1	·	0	·	·
CC(=O)Nc1nc(COc2ccccc2)cs1	-32	2	-25	·
CCOC(=O)Cc1c(C)nc(SC)[nH]c1=O	·	1	·	·
Fc1ccc(N2CCN(c3nc(-c4ccco4)cc(C(F)(F)F)n3)CC2)cc1	-7	14*	-44	4
C/C(N)=C(/C#N)C(=O)COC(=O)c1ccccc1Oc1ccccc1	·	3	·	·
CCOc1ccc(-n2c(C)cc(C(=O)NS(=O)(=O)c3ccc(C)cc3)c2C)cc1	6	3	-33	·
COc1cc2c(cc1OC)CN(CC(=O)Nc1ccc(Cl)c(S(=O)(=O)N(C)C)c1)CC2	·	1	·	·
O=C1c2cccnc2C(=O)N1Cc1ccccc1	1	1	4	·
CCC1CCCCN1S(=O)(=O)c1ccc(S(=O)(=O)N(Cc2ccccn2)CC2CCCO2)cc1 (stereo not drawn)	5	1	-19	·
O=C(Nc1ccc(Cl)c([N+](=O)[O-])c1)C(Sc1ccccc1)c1ccccc1 (stereo not drawn)	0	15*	-24	2
O=C(COC(=O)CNS(=O)(=O)c1cccc(Br)c1)Nc1ccccc1Sc1ccccc1	11	15*	-48	2
CCn1c(CCNC(=O)c2ccc(Cl)c(Cl)c2)nnc1SCCOc1ccc(OC)cc1	-3	16*	-40	1
COC(=O)c1c(NC(=O)CSc2nnc3ccccn23)sc2c1CCC2	-2	2	-26	·
CCCCc1ccc(-n2c(Cc3cccs3)n[nH]c2=S)cc1	·	0	·	·
CC(C)(C)c1ccc(OCc2ccc(C(=O)N/N=C3\CC4CC=CC34)cc2)cc1 (stereo not drawn)	-3	-1	-19	·
CC(C)[C@@H]1NC(=O)c2cc([N+](=O)[O-])cc(I)c2NCCCC[C@@H](C(=O)NC(CC(=O)O)C(N)=O)NC(=O)[C@H](CO)NC1=O (stereo partly drawn)	20	1	-29	·
CCOc1cccc(-c2csc(C3COc4ccccc4O3)n2)c1 (stereo not drawn)	5	15*	-32	3
CCOC(=O)c1c(NC(=O)CSc2nncs2)sc(C)c1-c1ccccc1	2	13*	-51	4
COc1ccccc1OCCn1cc(/C=C(\C#N)C(=O)NCc2cccs2)c2ccccc21	-5	3	-27	·
O=C(NCCOc1ccccc1)C(=O)NCC1CCCO1 (stereo not drawn)	·	2	·	·
CC(C)(C)n1nnnc1C(c1ccc(C(F)(F)F)cc1)N(Cc1ccc(F)cc1)Cc1ccco1 (stereo not drawn)	·	7	-38	·
COc1ccc(/C=N/NC(=O)c2nc(-c3ccccc3)n(-c3ccccc3)n2)cc1	0	8	-42	·
CCOc1ccc(-n2c(C)c(C(C)=O)c(C(C)=O)c2C)cc1	·	4	-23	·
COc1ccc(NC(=O)COc2ccc(/C=N/O)cc2OC)cc1	·	0	·	·
SMILES	Yeast lifespan up	RAM inhibit	Yeast growth inh	RAM efflux-def
CC(C)(C)NC(=O)c1nn(Cc2ccccc2)c(=O)c2ccccc12	·	0	·	·
CCOCCCNC(=S)N1CCCN(c2nc3cc(C)ccc3cc2C#N)CC1	·	5	·	·
O=C(CSc1nc(-c2ccccc2)cs1)Nc1ccccc1[N+](=O)[O-]	4	13*	-31	3
C/C(=N\NC(=O)COc1ccc(C)cc1C(C)C)c1ccc(-n2ccnc2)cc1	-8	-1	-25	·
O=C(CCC(=O)c1ccc(Oc2ccccc2)cc1)Nc1cccc(Cl)c1Cl	4	14*	-33	3
O=C(CSc1nnc(COc2ccc(Cl)cc2)o1)OC1CCCCC1	0	1	-54	·
COCCn1c(C)cc(C(=O)COC(=O)c2c(C)nn(Cc3ccccc3)c2C)c1C	-8	0	-33	·
Cc1cc(NC(=O)CSc2nc3ccsc3c(=O)n2Cc2ccccn2)n[nH]1	-17	20*	-40	1
O=C(N/N=C/c1ccc([N+](=O)[O-])cc1)c1ccc(COc2ccccc2-c2ccccc2)cc1	·	5	·	·
O=C(CCNC(=O)c1ccccc1Cl)Nc1nccs1	·	2	·	·
O=C(CSc1ccc(-c2ccco2)nn1)c1ccccc1	-6	6	-18	·
N#CCCN(C(=O)COC(=O)c1ccc2c(=O)n3c(nc2c1)CCC3)c1ccc(F)cc1	·	-1	·	·
CCCn1c(=O)c(C(=O)Nc2ccccc2C(=O)OC)c(O)c2ccccc21	-7	14*	-38	2
CCOC(=O)c1cc(OC(=O)c2ccccc2OC)n(-c2ccccc2)n1	22	1	-3	·
O=C1/C(=C/c2ccccc2)CCCc2ccccc21	-9	1	-6	·
CSc1ccc(Cl)c(C(=O)OCC(=O)Nc2ccccc2OC(F)F)c1	3	16*	-30	3
CCCCOn1c(C)c(C(=O)OCC)c2c3no[n+]([O-])c3ccc21	-20	12*	-40	1
Cc1cc(C)c(NC(=O)c2ccc(CNS(=O)(=O)c3cc(C(F)(F)F)ccc3Cl)cc2)c(C)c1	1	5	-30	·
CCOCCCNC(=S)N1CCCN(c2nc3c(C)c(C)ccc3cc2C#N)CC1	·	22*	·	7
CCO[C@H]1OC(C(=O)NCc2ccccc2)=C[C@@H](c2ccc(C(F)(F)F)cc2)[C@@H]1CCCO	·	3	·	·
O=C(O)C1=C[C@@H](c2ccc(C(F)(F)F)cc2)C[C@@H](OCc2ccc(CO)cc2)O1	·	1	·	·
COc1ccccc1N(C)S(=O)(=O)c1ccc(C(=O)OCC(=O)NCCC2=CCCCC2)cc1	10	15*	-36	2
CN(C)S(=O)(=O)Oc1ccsc1C(=O)Nc1ccc(Cl)c(Cl)c1	-7	4	-19	·
C/C(=N\NC(=S)Nc1cc(S(=O)(=O)N2CCOCC2)ccc1Cl)c1ccccc1F	7	4	-37	·
Cc1ccc(C(=O)C2CCN(CC(=O)N3CCN(c4ccc(F)cc4)CC3)CC2)cc1	·	3	·	·
SMILES	Yeast lifespan up	RAM inhibit	Yeast growth inh	RAM efflux-def
CC1=NOC(=O)/C1=C\c1ccc(-c2ccc(Br)cc2)o1	·	6	·	·
CC(=O)Nc1ccc(-n2nnnc2SCC(=O)NCc2cccs2)cc1	·	0	·	·
O=C(Cn1cc(C(=O)c2ccco2)c2ccccc21)NC1CCCCC1	·	12*	·	3
CCOC(=O)/C(C#N)=C/c1cn(CCOc2ccc(OC)cc2)c2ccccc12	-1	13*	-66	4
O=[N+]([O-])c1ccc(Cl)c(/C=N/NC(=S)Nc2ccccc2)c1	-6	5	-45	·
Cc1ccc(-c2cccc(OC(=O)c3ccccc3F)c2)cc1	0	15*	-29	3
Cc1c(C(=O)N2CCc3ccccc3C2)oc2ccc(S(=O)(=O)N3CC(C)CC(C)C3)cc12 (stereo not drawn)	5	12*	-41	10
Cn1c(=O)c2c(ncn2CC(=O)OCC(=O)NC(c2ccccc2)c2ccccc2)n(C)c1=O	-4	14*	-38	1
C=CCNC(=O)c1ccccc1NC(=O)c1ccc(Cl)c(S(=O)(=O)Nc2ccccc2)c1	32	4	-40	·
CCc1c(C)nc2ncnn2c1NCCc1ccc(Cl)cc1	·	0	·	·
Cc1ccc(-c2nnc(CCC(=O)NCC3C4CC5CC(C4)CC3C5)o2)s1 (stereo not drawn)	·	0	·	·
CCN(CC)S(=O)(=O)c1cc(C(=O)OCC(=O)Nc2cccc(Br)c2)ccc1F	8	15*	-34	2
